Measurements from ChEMBL document CHEMBL1122815, “Synthesis and hypoglycemic activity of N-alkylated hydrazonopropionic acids” (J Med Chem, 1985).

System: Cavia porcellus
Assay: Hypoglycemic activity at a dose of 20 mg/kg administered intraperitoneally
Format: functional
Settings: dose 50 mg/kg; route intraperitoneal; in the assay text read “50 mg/kg” for “20 mg/kg”
How it was run: (§1)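 Guinea pigs fasted from about 20 h before and throughout the study, with free access to water; six animals per dose group. Compound was given ip as a neutral solution, and a parallel control group received physiological NaCl ip. Ear-vein blood (10 μL) was taken before dosing and then hourly to 6 h. Glucose was measured by hexokinase on the hemolysate. The effect was calculated as the % difference of the lowest glucose relative to the initial value. U-test, p ≤ 0.05.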

Which “Decrease in blood glucose” value does the source give for CCCCCCCCCN/N=C(\C)C(=O)O here?
Its value is 25%.

System: Cavia porcellus
Assay: Hypoglycemic activity was given as differences between the mean changes in blood glucose concentration in control group and the treated group after a dose of 25 mg/kg, ip
Format: functional
Settings: route intraperitoneal
How it was run: as §1

With C/C(=N\NCCc1ccc(Cl)cc1)C(=O)O as the molecule, how does the “Decrease in blood glucose” value read?
Its value is 11%.

Which “Decrease in blood glucose” value does the source give for CCCCCCN/N=C(\C)C(=O)O here?
Its value is 72%.

With C/C(=N\NCCc1cccc(C)c1)C(=O)[O-].[Na+] as the molecule, how does the “Decrease in blood glucose” value read?
Its value is 24%.

With C/C(=N\NC/C=C/c1ccc(Cl)cc1)C(=O)O as the molecule, how does the “Decrease in blood glucose” value read?
The value was 9%.

With CCC/C=C/CN/N=C(\C)C(=O)O as the molecule, how does the “Decrease in blood glucose” value read?
Its value is 43%.

Which “Decrease in blood glucose” value does the source give for C/C(=N\NCCCC1CCCC1)C(=O)O here?
Its value is 68%.

Which “Decrease in blood glucose” value does the source give for C/C(=N\NCCc1ccc(F)cc1)C(=O)O here?
Its value is 21%.

With CCCCCN/N=C(\C)C(=O)[O-].[Na+] as the molecule, how does the “Decrease in blood glucose” value read?
The value was 45%.

With CCCN/N=C(\C)C(=O)O as the molecule, how does the “Decrease in blood glucose” value read?
Its value is 24%.

Which “Decrease in blood glucose” value does the source give for C/C(=N\NC/C=C/c1ccccc1)C(=O)[O-].[Na+] here?
Its value is 15%.

For C=CCCCCN/N=C(\C)C(=O)[O-].[Na+], which “Decrease in blood glucose” value is on record?
The value was 60%.

With C/C(=N\NCc1ccccc1)C(=O)O as the molecule, how does the “Decrease in blood glucose” value read?
The value was 7%.

Which “Decrease in blood glucose” value does the source give for C/C(=N\NCCCC1CCCCC1)C(=O)[O-].[Na+] here?
Its value is 13%.

Which “Decrease in blood glucose” value does the source give for C/C(=N\NCCC1CCCCC1)C(=O)O here?
Its value is 48%.

Which “Decrease in blood glucose” value does the source give for C/C(=N\NCCc1ccc(C)cc1)C(=O)O here?
Its value is 8%.

Which “Decrease in blood glucose” value does the source give for C/C(=N\NCCOc1ccccc1)C(=O)O here?
The value was 22%.

Which “Decrease in blood glucose” value does the source give for CCCOCCCCN/N=C(\C)C(=O)O here?
The value was 22%.

Which “Decrease in blood glucose” value does the source give for CCCCCCCCN/N=C(\C)C(=O)O here?
The value was 69%.

For CCCCCCCN/N=C(\C)C(=O)O, which “Decrease in blood glucose” value is on record?
The value was 70%.

With N=C(N)NC(=N)NCCc1ccccc1 [PHENFORMIN] as the molecule, how does the “Decrease in blood glucose” value read?
Its value is 70%.

For CCC(C)CCCN/N=C(\C)C(=O)O (centres undefined), which “Decrease in blood glucose” value is on record?
The value was 41%.

With COCCCCCCN/N=C(\C)C(=O)O as the molecule, how does the “Decrease in blood glucose” value read?
The value was 22%.

With C/C(=N\NC/C=C/c1cccc(Cl)c1)C(=O)O as the molecule, how does the “Decrease in blood glucose” value read?
Its value is 14%.

With C/C(=N\NCCCCc1ccccc1)C(=O)[O-].[Na+] as the molecule, how does the “Decrease in blood glucose” value read?
The value was 34%.

Which “Decrease in blood glucose” value does the source give for C/C(=C\CN/N=C(\C)C(=O)O)c1ccccc1 here?
The value was 20%.

Which “Decrease in blood glucose” value does the source give for CC/C=C/CCN/N=C(\C)C(=O)O here?
Its value is 82%.

For CCCCCC(C)N/N=C(\C)C(=O)O (centres undefined), which “Decrease in blood glucose” value is on record?
Its value is 45%.

For COc1ccc(CCN/N=C(\C)C(=O)O)cc1, which “Decrease in blood glucose” value is on record?
Its value is 7%.

For C/C(=N\NCC/C=C/c1ccccc1)C(=O)O, which “Decrease in blood glucose” value is on record?
The value was 15%.

For CCCCN/N=C(\C)C(=O)O, which “Decrease in blood glucose” value is on record?
The value was 41%.

For CCOC(=O)/C(C)=N/NCCc1ccccc1, which “Decrease in blood glucose” value is on record?
The value was 14%.

With C/C(=N\NC/C=C/c1cccc(C)c1)C(=O)O as the molecule, how does the “Decrease in blood glucose” value read?
The value was 22%.

With C/C(=N\NCCc1ccccc1)C(=O)O as the molecule, how does the “Decrease in blood glucose” value read?
The value was 40%.

System: Cavia porcellus
Assay: Hypoglycemic activity was given as differences between the mean changes in blood glucose concentration in control group and the treated group after a dose of 50 mg/kg, ip
Format: functional
Settings: route intraperitoneal
How it was run: as §1

With C/C(=N\NCCc1ccccc1C)C(=O)O as the molecule, how does the “Decrease in blood glucose” value read?
The value was 14%.

With C/C(=N\NCCc1ccccc1)C(N)=O as the molecule, how does the “Decrease in blood glucose” value read?
Its value is 15%.

For C/C(=N\NCCc1cccc(C(F)(F)F)c1)C(=O)O, which “Decrease in blood glucose” value is on record?
Its value is 13%.

Which “Decrease in blood glucose” value does the source give for C/C(=N\NCC(C)c1ccccc1)C(=O)[O-].[Na+] (centres undefined) here?
Its value is 15%.

Which “Decrease in blood glucose” value does the source give for C/C(=N\NCC(C)Cc1ccccc1)C(=O)O (centres undefined) here?
The value was 22%.

For C/C(=N\NC(C)Cc1ccccc1)C(=O)[O-].[Na+] (centres undefined), which “Decrease in blood glucose” value is on record?
The value was 14%.

For C/C(=N\NC/C=C/c1cccc(Cl)c1)C(=O)O, which “Decrease in blood glucose” value is on record?
The value was 6%.

With C/C(=N\NCCCc1ccccc1)C(=O)[O-].[Na+] as the molecule, how does the “Decrease in blood glucose” value read?
Its value is 23%.

System: not listed separately
Assay: Lethal dose on oral administration to rats was determined
Format: toxicity, organism-based
Settings: rat, in vivo

With C/C(=N\NCCC1CCCCC1)C(=O)O as the molecule, how does the LD50 read?
The LD50 was 520 mg/kg.

Which LD50 does the source give for C/C(=C/c1ccccc1)CN/N=C(\C)C(=O)O here?
Its LD50 is 680 mg/kg.
